Screening data deposited in PubChem BioAssay by several laboratories.
CYP2C9 act = increases human cytochrome P450 2C9 activity; 96,000 compounds, 1.4% hits; P11712; AID 1024; activation factor at 5 µM; recombinant CYP2C9, luciferin-H conversion, luminescence; active compounds read high; factor 1 = untreated enzyme, 0 = blocked;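 active = activation factor of 2 or more for CYP2C9 at a 5 µM dose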
CYP2C9 inhib = human CYP2C9 inhibition | P11712 | CYP2C9 Supersomes, luciferin-H conversion, luminescence | inhibition, % at 5 µM | 96,000 compounds, 20% hits | AID 777;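 active = blocking of liver enzyme CYP2C9 beyond about 50% at 5 µM, limit read from the data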
tolC growth inh = E. coli tolC mutant growth inhibition | E. coli BW25113 tolC mutant growth, OD615 | growth inhibition, % at 10 µM (by protocol) | 65,000 compounds, 2.2% hits | AID 573;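 active = growth inhibition at or above a cutoff equal to the mean over every tested compound plus 3 SD, cut at about 60% in these data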;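 note: growth measured after 20 h incubation at 37 °C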
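Material: E. coli BW25113 ΔtolC::kan, tolC deletion mutant strain. Measure: percent growth inhibition. Schedule: 37 °C, 20 h exposure. Doses: single-point testing at 10 µM. Signal: A615 absorbance measurement. Buffer or medium: kanamycin-containing LB broth (50 µg/mL).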
CYP2C19 act = increases human CYP2C19 enzyme activity; P33261; AID 1025; recombinant CYP2C19, luciferin-H EGE luminescence; active compounds read high; 0 = fully inhibited enzyme, 1 = untreated enzyme; activation factor at 5 µM; 96,000 tested, under 10 active;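 active = activation factor of at least 2 at 5 µM in the primary screen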
Target sequence (P33261 whole entry, looked up): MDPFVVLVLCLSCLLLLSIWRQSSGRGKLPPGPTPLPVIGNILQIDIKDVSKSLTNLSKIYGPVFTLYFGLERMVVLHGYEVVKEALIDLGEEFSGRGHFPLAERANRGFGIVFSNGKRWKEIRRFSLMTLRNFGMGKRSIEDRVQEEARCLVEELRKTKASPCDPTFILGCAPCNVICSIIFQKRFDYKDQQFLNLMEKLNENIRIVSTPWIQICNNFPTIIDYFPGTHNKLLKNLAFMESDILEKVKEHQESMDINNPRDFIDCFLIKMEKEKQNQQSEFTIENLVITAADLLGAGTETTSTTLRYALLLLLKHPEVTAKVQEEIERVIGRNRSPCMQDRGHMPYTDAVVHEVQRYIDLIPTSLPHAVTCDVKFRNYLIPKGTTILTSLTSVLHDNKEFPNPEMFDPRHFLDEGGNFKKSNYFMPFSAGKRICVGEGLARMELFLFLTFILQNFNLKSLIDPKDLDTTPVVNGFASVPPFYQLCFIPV
E coli WT exp = E. coli BW25113 growth inhibition, expanded screen; OD600 absorbance; growth inhibition, % at 100 µM; 98,000 compounds, 0.15% hits; AID 710;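 active = growth inhibition above about 50% at one test dose, limit read from the data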;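 note: growth measured after 20 h incubation at 37 °C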
CYP2C19 inhib = human CYP2C19 inhibition. P33261. CYP2C19 Supersomes, luciferin-H EGE luminescence, 30 min. inhibition, % at 5 µM. 96,000 compounds, 21% hits;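 active = CYP2C19 inhibition above a set limit at 5 µM in the primary screen, cut at about 50% in these data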
Of the large screens only hits and unclear results are named; the others gave an inactive call. This is a sample that favours compounds with a hit; in the whole collection about 29% have one here.

Cc1ccc(S(=O)(=O)NCC(=O)N(CCc2ccccc2)CC(=O)NCc2ccco2)cc1	CYP2C9 inhib 53, CYP2C19 inhib 72
COc1ccc(-n2c(SCC#N)nnc2-c2ccc(NS(=O)(=O)c3ccc(C)cc3)cc2)cc1	CYP2C9 inhib 94, CYP2C19 inhib 90
Cc1ccc(-n2nc3c(c2NC(=O)c2cccs2)CSC3)cc1	CYP2C9 inhib 72
COC(=O)c1ccc(CSc2n[nH]c(=S)s2)o1	CYP2C9 inhib 58 (no result: tolC growth inh)
COc1ccc(-c2cc(C(F)(F)F)n3nc(C(=O)NCc4ccco4)cc3n2)cc1	none
O=C(NCc1ccco1)c1cc(-c2cccnc2)nc2ccccc12	CYP2C9 inhib 70
COC1(OC)N=C(N)C2(C#N)C(c3ccccc3)NC(C)=CC12C#N (stereo not drawn)	none (no result: tolC growth inh)
CC(=O)c1ccc(OCC(O)CN2C(C)(C)CC(O)CC2(C)C)cc1 (stereo not drawn)	none
Cc1sc(-n2c(C)cc(/C=C3\SC(=S)NC3=O)c2C)c(C#N)c1C	none (no result: CYP2C9 act, CYP2C9 inhib, tolC growth inh, CYP2C19 act, CYP2C19 inhib)
COc1cccc2cc(C(=O)N(C)C3CCN(C)CC3)c(=O)oc12	none
O=C(Nc1cccc(Cl)c1)N(CCN1CCOCC1)Cc1cccc(Cl)c1	CYP2C9 inhib 94.3, tolC growth inh 100.0, CYP2C19 inhib 84.6
O=C(CCC(=O)c1cccs1)NC(c1ccccc1)c1ccccc1	CYP2C9 inhib 55, CYP2C19 inhib 74 (no result: tolC growth inh)
O=C(N1CCCC1)N1CCN(c2ncnc3c(-c4ccc(Cl)cc4)nsc23)CC1	none (no result: E coli WT exp)
CC1CCCN(c2nc3ccccc3nc2C(C#N)S(=O)(=O)c2ccccc2)C1 (stereo not drawn)	none
COc1ccc(OC)c(Nc2cc(-c3ccccc3)nc(N)n2)c1	CYP2C9 inhib 79, CYP2C19 inhib 80
O=C(CSc1ncnc2c1oc1ccccc12)Nc1nc2ccccc2s1	CYP2C9 inhib 77 (no result: tolC growth inh)
CC1(C)CC(=O)C=C(Nc2ccc(S(N)(=O)=O)cc2)C1	none
Cc1ccc(CNC(=O)c2ccc(C#CC(C)(C)O)s2)cc1	none (no result: tolC growth inh)
O=C1CC(C(=O)Nc2ccccc2)C2(CCCCC2)O1 (stereo not drawn)	none (no result: tolC growth inh)
CCC(=O)Nc1cccc(-c2nc3ccccc3o2)c1	CYP2C19 inhib 54
O=C(O)C1CC=CCC1C(=O)Nc1cccc(C(=O)N2CCCCC2)c1 (stereo not drawn)	none
CCCCN(C(=O)NC(=O)Nc1cc(C)ccc1C)S(C)(=O)=O	CYP2C9 inhib 56
O=C(c1ccc(Cn2cc([N+](=O)[O-])cn2)o1)N1N=C(C(F)F)CC1(O)C(F)F (stereo not drawn)	CYP2C9 inhib 62 (no result: tolC growth inh)
CCCCCCCCn1c(=O)c(C(=O)OCC)c(O)c2ccccc21	CYP2C9 inhib 78 (no result: tolC growth inh)
Cn1c(=O)oc2cc(C(=O)c3ccccc3)ccc21	none
CCNc1nc(SC(C(C)=O)C(C)=O)nc(N(C)C)n1	none
O=C(Nc1cnn(Cc2ccc(Cl)cc2)c1)c1cnccn1	CYP2C9 inhib 62.1
CC(C)CCn1nnnc1C(c1ccc(N(C)C)cc1)N1CCN(C(=O)c2ccco2)CC1 (stereo not drawn)	CYP2C9 inhib 66, CYP2C19 inhib 90
COC(=O)c1[nH]c2ccc(C)cc2c1NC(=O)Oc1ccccc1	none (no result: tolC growth inh)
Cc1nc2ccccc2n1CC(O)COCC1CC=CCC1 (stereo not drawn)	none (no result: tolC growth inh)
O=C(NCc1ccccc1)NC1CCCCC1	none
CC(C)Cn1c(=O)c(C(=O)Nc2cnccn2)c(O)c2ccccc21	tolC growth inh 100
O=C(NCCc1ccccc1)c1cnc2sccn2c1=O	none (no result: CYP2C9 act, CYP2C9 inhib, CYP2C19 act, CYP2C19 inhib)
Cc1nnc(SCC(=O)n2c3c(c4ccccc42)CCCC3)s1	none
CCC(=O)Nc1cc(NC(=O)CSc2ncc(-c3ccc(F)cc3)n2Cc2ccco2)ccc1C	CYP2C9 inhib 95, CYP2C19 inhib 91
S=c1[nH]nc(CSCc2ccccc2Cl)n1-c1ccccc1	CYP2C9 inhib 76, CYP2C19 inhib 72 (no result: tolC growth inh)
COc1ccc(-n2cnc3sc(-c4ccccc4)cc3c2=O)cc1	none (no result: tolC growth inh)
COc1ccc(C(C(=O)NC2CCCC2)N(CCN(C)C)C(=O)c2snc(C(N)=O)c2N)cc1 (stereo not drawn)	none
Cc1cc(NS(=O)(=O)N(C)C)ccc1C(C)C	CYP2C9 inhib 77, CYP2C19 inhib 90 (no result: tolC growth inh)
Cc1ccc(S(=O)(=O)N2CCOCC2)cc1C(=O)NCc1cn2ccsc2n1	none
O=C(CSc1nnnn1Cc1ccccc1)N1CCN(c2ccccc2)CC1	none
Cc1ccc(CNC(=O)CSc2nc3ccccc3c(=O)n2CCCO)cc1	CYP2C9 inhib 87, CYP2C19 inhib 62
COC(=O)CSc1nc2cc3c(cc2cc1C)OCCO3	none
COc1ccc(OC)c(-n2c(C)ccc2-c2ccc(S(C)(=O)=O)cc2)c1	CYP2C9 inhib 98, CYP2C19 inhib 96 (no result: tolC growth inh)
O=c1c2cc(N3CCOCC3)ccc2[nH]c(=S)n1Cc1ccco1	CYP2C9 inhib 53
COC(=O)c1ccc(CN(c2ccccn2)S(=O)(=O)c2ccccc2)cc1	CYP2C19 inhib 70 (no result: tolC growth inh)
CCOC(=O)c1sc2nc(CC(=O)OC)nc(N3CCN(c4ccc(OC)cc4)CC3)c2c1C	CYP2C9 inhib 96, CYP2C19 inhib 89 (no result: tolC growth inh)
CC(=O)Nc1ccc(S(=O)(=O)Nc2cccc(-c3nc4ccccc4o3)c2)cc1	CYP2C9 inhib 98, CYP2C19 inhib 91 (no result: tolC growth inh)
NC(=O)c1oc2ccccc2c1NC(=O)c1ccccc1	CYP2C9 act 3.8 (no result: tolC growth inh)
Cc1nnc(NC(=O)C2CCCO2)s1 (stereo not drawn)	none (no result: CYP2C9 act, CYP2C9 inhib, CYP2C19 act, CYP2C19 inhib)
CCOc1ccc(CC(=O)Nc2c(C(N)=O)oc3ccccc23)cc1OCC	none (no result: CYP2C9 act, CYP2C9 inhib, CYP2C19 act, CYP2C19 inhib)
COc1cccc(-c2nc(CS(=O)CC(=O)NCc3ccc4c(c3)OCO4)c(C)o2)c1 (stereo not drawn)	CYP2C9 inhib 76, CYP2C19 inhib 77
CCCn1c(NCc2cccc(OC)c2O)nc2ccccc21	none (no result: CYP2C9 act, CYP2C9 inhib, CYP2C19 act, CYP2C19 inhib)
COC(=O)/C(=C(/F)SCC(C)=O)C(F)(F)F	CYP2C9 inhib 69 (no result: tolC growth inh)
N#Cc1nc(-c2ccccc2F)oc1NCc1ccccc1	CYP2C9 inhib 66
CCN1CCN(S(=O)(=O)c2ccc(Br)s2)CC1	none
O=c1c(/C=C(\O)c2ccccc2)nc2ccccc2n1-c1ccccc1	none (no result: tolC growth inh)
COc1ccc(-c2nnc(CSc3ncnc4sc5c(c34)CCC5)o2)cc1OC	CYP2C9 inhib 53 (no result: E coli WT exp)
Cc1[nH]c2ccccc2c1C(=O)CN1CCN(C/C=C/c2ccccc2)CC1	none (no result: tolC growth inh)
O=C(CCSc1ccccc1)N1CCN(C(=O)c2ccco2)CC1	none
Cc1ccc(-n2c(C)nn(-c3ncc(C(F)(F)F)cc3Cl)c2=O)cc1	none (no result: tolC growth inh)
